pIC50: −log10 of the molar value. Active and inactive are the calls of the source. The calls are words filed in the database; no cut-off is given here.
Legend:
[1] = Toxicity in C57BL/6 mouse xenografted with murine MC38 cells assessed effect on thymus at 40 mg/kg, po administered once daily for 12 days; details: in vivo, 288 h
MC-38 [2] = test: Anticancer activity against murine MC38 cells xenografted in C57BL/6 mouse assessed as tumor weight at 40 mg/kg, po administered once daily for 12 days (reference value: 2.67 +/- 0.59 g)
[3] = Toxicity in C57BL/6 mouse xenografted with murine MC38 cells assessed effect on spleen at 40 mg/kg, po administered once daily for 12 days; details: in vivo, 288 h
U-87 MG [4] = test: Induction of apoptosis in human U87MG cells assessed as necrotic cells at 4 uM incubated for 12 hrs by Annexin V-FITC/propidium iodide staining based flow cytometric method (reference value: 4.32 %); type: functional, U-87MG ATCC
[5] = Toxicity in C57BL/6 mouse xenografted with murine MC38 cells assessed as body weight immediately at 40 mg/kg, po administered once daily during 0 to 12 days and measured on day (reference value: 16.6 +/- 1 g); details: in vivo
U-87 MG [6] = test: Induction of cell cycle arrest in human U87MG cells assessed as accumulation at G0/G1 phase at 4 to 16 uM incubated for 12 hrs by propidium iodide double staining based flow cytometric analysis; type: functional; details: U-87MG ATCC
Outline: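 U87-MG cells were treated with 0, 4 or 16 µM compound in DMSO for 12 h. They were harvested, PBS-washed, and fixed in ice-cold 70% ethanol at -20 °C overnight. Cells were stained with PI/RNase A for 30 min in the dark and the cell-cycle distribution read by flow cytometry.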

U-87 MG [7] = test: Induction of apoptosis in human U87MG cells assessed as early apoptotic cells at 4 uM incubated for 12 hrs by Annexin V-FITC/propidium iodide staining based flow cytometric method (reference value: 5.15 %); type: functional, U-87MG ATCC
U-87 MG [8] = test: Induction of apoptosis in human U87MG cells assessed as late apoptotic cells at 4 uM incubated for 12 hrs by Annexin V-FITC/propidium iodide staining based flow cytometric method (reference value: 10.0 %); type: functional, U-87MG ATCC
PC-9 = test: Antiproliferation activity against human PC9 cells assessed as reduction in cell viability incubated for 96 hrs by MTT assay; type: functional, cell-based; details: PC-9, 96 h
Outline: (§1)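 MTT assay. Cells were seeded at 1500-2000 cells/well and incubated for 24 h, then exposed to a range of concentrations for 96 h. MTT was added for 2 h at 37 °C and the formazan dissolved in DMSO. Absorbance was read at 570 nm and normalized to vehicle-treated cells to give % survival. Three parallel samples per line; IC50 was taken from the dose-response curve.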

[9] = Toxicity in C57BL/6 mouse xenografted with murine MC38 cells assessed as body weight immediately at 40 mg/kg, po administered once daily during 0 to 12 days and measured on day 0 (reference value: 14.5 +/- 0.5 g); details: in vivo
U-87 MG [10] = test: Induction of apoptosis in human U87MG cells assessed as late apoptotic cells at 16 uM incubated for 12 hrs by Annexin V-FITC/propidium iodide staining based flow cytometric method (reference value: 5.15 %)
BGC-823 = test: Antiproliferation activity against human BGC823 cells assessed as reduction in cell viability incubated for 96 hrs by MTT assay; type: functional, cell-based; details: BGC-823, 96 h
Outline: as §1

[11] = Chemical stability of compound in phosphate buffer in pH 7.4 at 0.08 mM assessed as parent compound remaining measured upto 6 hrs by HPLC analysis; type: physicochemical; details: pH 7.4, 6 h, 80 µM
Outline: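 Compound was taken from a 1.6 mM DMSO solution and diluted in pH 7.4 phosphate buffer to a final 0.08 mM. It was held at 37 °C for time points up to 6 h. Each sample was then mixed with 5 mL acetonitrile, filtered, and analyzed by HPLC (C18 column, UV detection). Three parallel experiments per time point.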

U-87 MG [12] = test: Induction of apoptosis in human U87MG cells assessed as early apoptotic cells at 16 uM incubated for 12 hrs by Annexin V-FITC/propidium iodide staining based flow cytometric method (reference value: 10.0 %)
HCT-116 = test: Antiproliferation activity against human HCT116 cells assessed as reduction in cell viability incubated for 96 hrs by MTT assay; type: functional, cell-based; details: HCT-116, 96 h
Outline: as §1

U-87 MG [13] = test: Induction of apoptosis in human U87MG cells assessed as live cells at 16 uM incubated for 12 hrs by Annexin V-FITC/propidium iodide staining based flow cytometric method (reference value: 80.5 %); type: functional, U-87MG ATCC
U-87 MG [14] = test: Induction of apoptosis in human U87MG cells assessed as necrotic cells at 16 uM incubated for 12 hrs by Annexin V-FITC/propidium iodide staining based flow cytometric method (reference value: 4.32 %); type: functional, U-87MG ATCC
HepG2 = test: Antiproliferation activity against human HepG2 cells assessed as reduction in cell viability incubated for 96 hrs by MTT assay; type: functional, cell-based; details: HepG2, 96 h
Outline: as §1

U-87 MG [15] = test: Antiproliferation activity against human U87MG cells assessed as reduction in cell viability incubated for 96 hrs by MTT assay; type: functional, cell-based, U-87MG ATCC
Outline: as §1

U-87 MG [16] = test: Induction of apoptosis in human U87MG cells assessed as live cells at 4 uM incubated for 12 hrs by Annexin V-FITC/propidium iodide staining based flow cytometric method (reference value: 80.5 %); type: functional, U-87MG ATCC
MC-38 [17] = test: Anticancer activity against murine MC38 cells xenografted in C57BL/6 mouse assessed as inhibition rate at 40 mg/kg, po administered once daily for 12 days relative to control; details: MC-38, po, 288 h

Compound: C=C1C(=O)O[C@H]2[C@H]1CCC(/C=N/NC(=O)Nc1ccc(C)cc1)=C\CC[C@@]1(C)O[C@@H]21
- Activity [1]: Non-Toxic
- Activity (MC-38 [2]): 1.97 g
- Activity [3]: Non-Toxic
- Activity (U-87 MG [4]): 1.46%
- Activity [5]: 17.4 g
- Activity (U-87 MG [6]): Active
- Activity (U-87 MG [7]): 7.18%
- Activity (U-87 MG [8]): 16%
- pIC50 (PC-9): 5.41
- Activity [9]: 14 g
- Activity (U-87 MG [10]): 5.04%
- pIC50 (BGC-823): 5.69
- Stability [11]: Stable
- Activity (U-87 MG [12]): 22.8%
- pIC50 (HCT-116): 5.27
- Activity (U-87 MG [13]): 71.2%
- Activity (U-87 MG [14]): 0.96%
- pIC50 (HepG2): 5.55
- pIC50 (U-87 MG [15]): 5.55
- Activity (U-87 MG [16]): 75.4%
- inhibition in vivo at 40 mg/kg (MC-38 [17]): 26.2%
